# Assay outcomes (PubChem BioAssay)
# An excerpt weighted towards active compounds, which were near 2.3% of everything screened.
# Myeloid diff 2 = myeloid differentiation induction | ER-HoxA9 myeloid progenitors, lysozyme-GFP differentiation, flow cytometry | calls only at 10 µM | hit rate 1% among 360,000 | AID 624256;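 active means normalized GFP-positive differentiation at or above the plate's own cutoff, the solvent-only control mean plus 3 SD; inconclusive means no clear call, values can overlap the other calls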;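 further: cells exposed to compound for four days before flow analysis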
# CSN inh = blocks human CSN-mediated cullin deneddylation. Q92905. Purified CSN, SCF-Nedd8-OG deneddylation, fluorescence polarization. inhibition, % at 12.5 µM. hit rate 0.38% among 360,000. AID 651999;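 active means pattern-corrected inhibition above about 35%, with an unprinted fluorescence ratio check between 0.5 and 1.5, limit read from the data, passing the limit was not always enough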;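 further: 0% = enzyme with substrate and 100% = substrate without enzyme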
# Target sequence (Q92905 whole entry, looked up, one chain of several): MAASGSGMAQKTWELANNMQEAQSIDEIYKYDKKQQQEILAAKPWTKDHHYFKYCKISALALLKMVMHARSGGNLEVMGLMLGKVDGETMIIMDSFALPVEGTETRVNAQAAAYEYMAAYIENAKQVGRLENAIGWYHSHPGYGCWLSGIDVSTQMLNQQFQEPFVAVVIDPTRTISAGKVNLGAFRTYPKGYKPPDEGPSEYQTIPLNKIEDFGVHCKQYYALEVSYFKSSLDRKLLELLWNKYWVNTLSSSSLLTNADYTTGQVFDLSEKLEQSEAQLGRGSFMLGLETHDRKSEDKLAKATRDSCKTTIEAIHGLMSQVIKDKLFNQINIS
#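 assay system = purified human Csn5 enzyme expressed in HEK293T cells | amount = 0.24 nM enzyme | buffer or medium = Tris/NaCl/DTT buffer, pH 7.5 | reagent = 10 nM SCFSkp2-Nedd8OG | compound = one concentration, 12.5 µM, 0.25% DMSO | times = 90 min reaction at room temperature | signal = FP | read-out basis = % inhibition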
# HNF4A DNA FP = change in binding of human HNF4 alpha to DNA; P41235; hit rate 0.3% among 360,000; activity change, % at 10 µM; HNF4a-FITC DNA binding, fluorescence polarization, 1 h; AID 1224865; in the data active means activity change above about 30%, passing the limit was not always enough
# Rpn11 inh = blocks the human proteasome subunit Rpn11. O00487. human 26S proteasome, Ub4-pepOG fluorescence polarization; 20S core pre-blocked with epoxomicin. inhibition, % at 20 µM. hit rate 0.59% among 360,000. AID 588493;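 active means inhibition at 20 µM, scaled to each plate's controls, above about 33%, limit read from the data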
# TPT1 inhibitor = C. albicans TPT1 enzyme inhibition | hit rate 0.81% among 300,000 | recombinant caTPT1, FP RNA substrate dephosphorylation | inhibition, % at 5 µM;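 active means inhibition above the mean of all tested compounds plus 3 SD, set per screening campaign, cut at about 24% in these data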;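 further: plate controls were DMSO alone for no effect and ferristatin control at 100 nM for full effect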
# caTPT1 confirm = TPT1 (C. albicans) inhibition, confirmation; shares compounds with TPT1 inhibitor; recombinant caTPT1, fluorescence polarization, RNase T1 coupled; inhibition, % at 5 µM; hit rate 74% among 2,400;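 active means inhibition above the primary screen limit, the mean inhibition of all tested compounds plus 3 SD, cut at about 25% in these data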
# RNase T1 inh = blocks Aspergillus oryzae RNase T1, a TPT1 counter-screen | shares compounds with TPT1 inhibitor | RNase T1 cleavage, fluorescence polarization, 1536-well | inhibition, % at 5 µM | hit rate 83% among 2,400 | AID 2153;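 active means inhibition above the solvent-only control well mean plus 3 SD, limit set per screening run, cut at about 23% in these data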;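 further: plate controls were DMSO wells with enzyme for no effect and wells without RNase T1 for full effect; inhibitors block cleavage so intact labeled substrate keeps polarization high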
# Target sequence (P00651 whole entry, looked up): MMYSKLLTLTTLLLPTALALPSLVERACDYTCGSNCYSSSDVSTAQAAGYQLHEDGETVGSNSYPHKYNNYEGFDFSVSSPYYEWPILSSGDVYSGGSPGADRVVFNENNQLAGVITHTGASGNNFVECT
# Starred values were filed as active, the others as inactive; i = inactive; ? = inconclusive; · = not tested or not shown; + = active, no number.
SMILES,Myeloid diff 2,CSN inh,HNF4A DNA FP,Rpn11 inh,TPT1 inhibitor,caTPT1 confirm,RNase T1 inh
Cc1ccc(N2C(=O)C3C(C(=O)c4ccccc4)=NN(c4ccccc4)C3C2=O)cc1 (stereo unspecified),i,4,6,16,29*,37*,51*
Cc1cccc(N2CCN(C(=O)c3ccc4c(c3)NC(=O)C(CSCc3cccc(F)c3)N4)CC2C)c1 (stereo unspecified),+,33,81*,·,98*,99*,110*
CN1/C(=C\C(=O)COc2ccc3c(c2)OCO3)C(C)(C)c2ccccc21,i,12,16,31,32*,34*,43*
Cc1ccc(OCC(=O)OCC(=O)NC2CCS(=O)(=O)C2)cc1C (stereo unspecified),i,1,1,-2,·,·,·
Cc1ccc(F)cc1CNC(=O)C1CCC(=O)N(CCCN2CCCC2=O)C1 (stereo unspecified),i,2,-2,2,2,·,·
CCOC(=O)/C=C1\SCC(=O)N1Cc1nnc(-c2ccccc2Br)o1,i,17,31,21,31*,31*,40*
COCCN1C(=O)/C(=C/c2ccc(N3CCCC3)cc2)SC1=S,+,104,128,·,133*,138*,131*
Cc1ccc(S(=O)(=O)C=CS(=O)(=O)c2ccc(C)cc2)cc1,i,6,-1,0,·,·,·
CC1CCN(S(=O)(=O)c2ccc(NC(=O)CN3CCCC(C)C3)cc2)CC1 (stereo unspecified),i,4,9,2,-2,·,·
COc1ccc(C(=O)c2sc3nc(-c4ccc(OC)cc4)ccc3c2N)cc1,i,4,16,23,54*,83*,91*
O=c1oc2ccccc2nc1/C=C(O)/C=C\c1ccccc1,i,2,6,11,27*,17,28*
Oc1[nH]c2ccccc2c1N=Nc1ccccc1F,i,-96,72,·,138*,129*,130*
Cc1c(-n2cc(C(=O)c3cc(Br)ccc3O)cc(C#N)c2=O)c(=O)n(-c2ccccc2)n1C,i,15,17,39,37*,24*,32*
CC[C@H](C)/C=C(C)/C=C/C1=CC2=CC(=O)[C@]3(C)OC(=O)[C@@H](C(C)=O)[C@@H]3C2=CO1,i,12,4,30,27*,29*,40*
CCOC(=O)c1ccc(OCCOc2cccc(C)c2)cc1,i,1,2,6,-2,·,·
COc1ccc(S(=O)(=O)NCC2CCCO2)cc1Cl (stereo unspecified),i,1,0,1,1,·,·
CC(C)N1CCc2c(sc(NC(=O)c3ccc(C(=O)c4ccccc4)cc3)c2C(N)=O)C1,i,9,7,24,35*,31*,48*
Cc1cc(C)cc(C(O)c2ncc(-c3ccccc3Cl)[nH]2)c1 (stereo unspecified),i,0,-6,-4,·,·,·
O=C1Nc2cc(C(=O)N3CCN(c4ccccc4F)CC3)ccc2NC1CSCc1ccccc1F (stereo unspecified),·,·,·,·,134*,91*,99*
COc1ccc(-c2c/c(=N\c3nc(-c4ccccc4)c(C)s3)c3ccccc3o2)cc1O,·,0,12,26,27*,22,31*
O=C1/C(=C/c2ccc(N3CCCC3)cc2)NC(=S)N1C1CC1,i,134,169,·,162*,169*,153*
Cc1cc(O)c(C2=Nc3ccccc3SC(c3ccc(Cl)cc3)C2)c(=O)o1 (stereo unspecified),i,-4,1,7,6,·,·
O=C(Cc1ccc(Cl)cc1)NNC(=S)NC(=O)c1cccnc1,i,-2,3,-1,35*,45*,58*
COc1ccc(C2C(C(C)=O)=C(C)N=c3s/c(=C\c4cc(C)n(C)c4C)c(=O)n32)c(OC)c1 (stereo unspecified),+,101,143,·,132*,134*,127*
Cc1cc(NC2C3CC4CC(C3)CC2C4)n2ncnc2n1 (stereo unspecified),i,5,0,-11,101*,1,2
SMILES,Myeloid diff 2,CSN inh,HNF4A DNA FP,Rpn11 inh,TPT1 inhibitor,caTPT1 confirm,RNase T1 inh
CCc1nn(CC(=O)NCCCN(C)Cc2ccccc2)c(=O)c2cc3sc(C)cc3n12,i,-3,1,-1,2,·,·
COc1ccc(/C=C/C(=O)O)cc1Cl,i,-1,3,3,0,·,·
O=C(CC(=O)c1cccs1)c1ccncc1,i,2,1,1,·,·,·
Cc1ccc(/C=C2\Sc3ccccc3C2=O)s1,i,-2,-1,-18,44*,58*,70*
COc1cc(/C=C2/C(=N)N3C(=NC2=O)SN=C3S(C)(=O)=O)ccc1OS(=O)(=O)c1ccccc1,·,·,·,·,28*,16,23*
CCOC(=O)c1ccc(N2CC(O)=C(c3nc4ccccc4c(=O)[nH]3)C2=N)cc1,i,7,15,32,47*,41*,52*
COc1ccc(CCNC(=O)N2c3ccccc3Sc3ccccc32)cc1,i,3,3,1,-1,·,·
Cc1nn(-c2ccccc2)c(N2CCCC2)c1/C=N/NC(=O)c1cc2ccccc2cc1O,i,6,8,·,4,·,·
CCCNC(=O)Cn1nc(-c2ccccc2OC)ccc1=O,i,4,2,6,·,·,·
CCN1CCN(CCCNC(=O)c2ccc3c(Cl)c4c(nc3c2)CCCC4)CC1,?,1,1,-12,3,·,·
CCOC(=O)/C(=C\C=C1/Sc2ccccc2N1CC)C(C)=O,i,77,180,·,186*,196*,176*
COc1ccc(-c2cc(=O)c3cc(C)ccc3[nH]2)cc1,i,1,0,-2,-5,·,·
CCOC(=O)C1(CC2CCCCO2)CCN(C(=O)Nc2ccc3c(c2)OCO3)CC1 (stereo unspecified),i,-1,2,2,38*,0,18
Cc1cc(NC(=O)c2cc(-c3ccccn3)nc3c(Cl)cccc23)no1,i,2,-2,-2,-1,·,·
COc1ccc(N2CCN(CC(=O)c3ccc(O)cc3O)CC2)cc1,i,-2,-1,4,2,·,·
CCCCN1C(=O)C2(NNc3ccccc3O2)c2ccccc21 (stereo unspecified),i,7,69*,·,91*,94*,102*
CCC(C(=O)O)N1C(=O)/C(=C/c2cccn2C)SC1=S (stereo unspecified),i,82*,101*,·,118*,124*,130*
COc1cc(/C=C2/C(=O)NN(c3cccc(Cl)c3)C2=O)cc(OC)c1O,i,28,-1,·,124*,151*,150*
